Test results published in ChEMBL document CHEMBL1153486, “Discovery of a class of potent gap-junction modifiers as novel antiarrhythmic agents” (Bioorg Med Chem Lett, 2009).
Calls of active or inactive are those of the source. The rule behind the calls is not given here.

How the values were obtained:
[1] = Stability in rat plasma after 3 hrs; type: ADME, cell-free; conditions: read-out: Stability
Procedure, shortened: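 Rat plasma incubation for 3 h; stability reported as percent of compound remaining.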

[2] = system: Mus musculus; assay: Antiarrhythmic activity in calcium chloride-induced mouse arrhythmia model assessed as prolongation of time to conduct cardiac block at 10 pmol/kg, iv relative to control; type: functional, Heart
Procedure, shortened: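 Mice received an intravenous infusion of CaCl2 after IV test compound. The read-out was time to cardiac conduction block, expressed as percent increase over control. Values are means of at least three experiments with standard deviation.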

[3] = system: Mus musculus; assay: Antiarrhythmic activity in calcium chloride-induced mouse arrhythmia model assessed as prolongation of time to conduct cardiac block at 1 to 30 mg/kg, po relative to control; type: functional, organism-based; conditions: Heart
Procedure, shortened: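 Compounds were given orally at 1–30 mg/kg to mice, which then received an intravenous CaCl2 infusion. The read-out was prolongation of time to conduction block versus control.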

[4] = molecular target: Voltage-gated inwardly rectifying potassium channel KCNH2 (Homo sapiens, UniProt Q12809); assay: Inhibition of human ERG
[5] = Tmax in CD1 mouse at 5 mg/kg, po; type: ADME, organism-based; parameters: dose 5 mg/kg, route oral; conditions: in vivo
Procedure, shortened: (§1)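 CD-1 mice were dosed IV at a nominal 1 mg/kg (actual 0.77 mg/kg or 1.6 mg/kg for some compounds) and PO at 5 mg/kg. Parameters were derived from mean drug concentration, N = 3 animals/time point.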

[6] = Clearance in CD1 mouse at 1 mg/kg, iv; type: ADME, organism-based; parameters: dose 1 mg/kg, route intravenous; conditions: in vivo; procedure, shortened: as §1
[7] = AUC in CD1 mouse at 5 mg/kg, po; type: ADME, organism-based; parameters: dose 5 mg/kg, route oral; conditions: plasma; procedure, shortened: as §1
[8] = Half life in CD1 mouse at 1 mg/kg, iv; type: ADME, organism-based; parameters: dose 1 mg/kg, route intravenous; conditions: in vivo; procedure, shortened: as §1
[9] = Half life in CD1 mouse at 5 mg/kg, po; type: ADME, organism-based; parameters: dose 5 mg/kg, route oral; conditions: in vivo; procedure, shortened: as §1
[10] = Metabolic stability in human liver microsomes assessed as half life; type: ADME, Microsome
[11] = Oral bioavailability in CD1 mouse at 5 mg/kg; type: ADME, organism-based; conditions: in vivo; procedure, shortened: as §1
[12] = Volume of distribution at steady state in CD1 mouse at 1 mg/kg, iv; type: ADME, organism-based; parameters: dose 1 mg/kg, route intravenous; conditions: in vivo, read-out: Vdss; procedure, shortened: as §1
[13] = Metabolic stability in rat liver microsomes assessed as half life; type: ADME, Microsome
[14] = Cmax in CD1 mouse at 5 mg/kg, po; type: ADME, organism-based; parameters: dose 5 mg/kg, route oral; conditions: in vivo; procedure, shortened: as §1
[15] = Inhibition of CYP450; type: ADME
[16] = system: Mus musculus; assay: Antiarrhythmic activity in calcium chloride-induced mouse arrhythmia model assessed as prolongation of time to conduct cardiac block at 20 pmol/kg, iv relative to control; type: functional, Heart
Procedure, shortened: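 A medium-throughput IV screen in the mouse CaCl2 infusion arrhythmia model (n = 7–11). Time to conduction block was expressed as percent of saline control.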

[17] = system: Mus musculus; assay: AUC in CD1 mouse at 5 mg/kg, po; conditions: in vivo
[18] = system: Canis familiaris; assay: Half life in dog at 1 mg/kg, iv; type: ADME, organism-based, Canis lupus familiaris; parameters: dose 1 mg/kg, route intravenous; conditions: in vivo
Procedure, shortened: (§2)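 Dogs were dosed IV at 1 mg/kg and PO at 5 mg/kg; one compound was given 2.3 mg/kg IV and 7.8 mg/kg oral. Values are means of at least three animals, or two animals where no SD is given.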

[19] = Tmax in dog at 5 mg/kg, po; type: ADME, organism-based, Canis lupus familiaris; parameters: dose 5 mg/kg, route oral; conditions: in vivo
[20] = system: Mus musculus; assay: Oral bioavailability in CD1 mouse at 0.77 mg/kg; type: ADME, organism-based; conditions: in vivo
[21] = Cmax in dog at 5 mg/kg, po; type: ADME, organism-based, Canis lupus familiaris; parameters: dose 5 mg/kg, route oral; conditions: in vivo; procedure, shortened: as §2
[22] = Oral bioavailability in dog at 5 mg/kg; type: ADME, organism-based, Canis lupus familiaris; conditions: in vivo; procedure, shortened: as §2
[23] = system: Canis familiaris; assay: Volume of distribution at steady state in dog at 1 mg/kg, iv; type: ADME, organism-based, Canis lupus familiaris; parameters: dose 1 mg/kg, route intravenous; conditions: in vivo; procedure, shortened: as §2
[24] = Cmax in CD1 mouse at 0.77 mg/kg, po; type: ADME, organism-based; parameters: dose 0.77 mg/kg, route oral; conditions: in vivo
[25] = Volume of distribution at steady state in CD1 mouse at 0.77 mg/kg, iv; type: ADME, organism-based; parameters: dose 0.77 mg/kg, route intravenous; conditions: in vivo, read-out: Vdss; procedure, shortened: as §1
[26] = AUC in dog at 5 mg/kg, po; type: ADME, organism-based, Canis lupus familiaris; parameters: dose 5 mg/kg, route oral; conditions: plasma; procedure, shortened: as §2
[27] = Half life in dog at 5 mg/kg, po; type: ADME, organism-based, Canis lupus familiaris; parameters: dose 5 mg/kg, route oral; conditions: in vivo; procedure, shortened: as §2
[28] = Half life in CD1 mouse at 0.77 mg/kg, po; type: ADME, organism-based; parameters: dose 0.77 mg/kg, route oral; conditions: in vivo
[29] = Tmax in CD1 mouse at 0.77 mg/kg, po; type: ADME, organism-based; parameters: dose 0.77 mg/kg, route oral; conditions: in vivo
[30] = Half life in CD1 mouse at 0.77 mg/kg, iv; type: ADME, organism-based; parameters: dose 0.77 mg/kg, route intravenous; conditions: in vivo; procedure, shortened: as §1

Sequence of Voltage-gated inwardly rectifying potassium channel KCNH2 (Q12809 whole entry): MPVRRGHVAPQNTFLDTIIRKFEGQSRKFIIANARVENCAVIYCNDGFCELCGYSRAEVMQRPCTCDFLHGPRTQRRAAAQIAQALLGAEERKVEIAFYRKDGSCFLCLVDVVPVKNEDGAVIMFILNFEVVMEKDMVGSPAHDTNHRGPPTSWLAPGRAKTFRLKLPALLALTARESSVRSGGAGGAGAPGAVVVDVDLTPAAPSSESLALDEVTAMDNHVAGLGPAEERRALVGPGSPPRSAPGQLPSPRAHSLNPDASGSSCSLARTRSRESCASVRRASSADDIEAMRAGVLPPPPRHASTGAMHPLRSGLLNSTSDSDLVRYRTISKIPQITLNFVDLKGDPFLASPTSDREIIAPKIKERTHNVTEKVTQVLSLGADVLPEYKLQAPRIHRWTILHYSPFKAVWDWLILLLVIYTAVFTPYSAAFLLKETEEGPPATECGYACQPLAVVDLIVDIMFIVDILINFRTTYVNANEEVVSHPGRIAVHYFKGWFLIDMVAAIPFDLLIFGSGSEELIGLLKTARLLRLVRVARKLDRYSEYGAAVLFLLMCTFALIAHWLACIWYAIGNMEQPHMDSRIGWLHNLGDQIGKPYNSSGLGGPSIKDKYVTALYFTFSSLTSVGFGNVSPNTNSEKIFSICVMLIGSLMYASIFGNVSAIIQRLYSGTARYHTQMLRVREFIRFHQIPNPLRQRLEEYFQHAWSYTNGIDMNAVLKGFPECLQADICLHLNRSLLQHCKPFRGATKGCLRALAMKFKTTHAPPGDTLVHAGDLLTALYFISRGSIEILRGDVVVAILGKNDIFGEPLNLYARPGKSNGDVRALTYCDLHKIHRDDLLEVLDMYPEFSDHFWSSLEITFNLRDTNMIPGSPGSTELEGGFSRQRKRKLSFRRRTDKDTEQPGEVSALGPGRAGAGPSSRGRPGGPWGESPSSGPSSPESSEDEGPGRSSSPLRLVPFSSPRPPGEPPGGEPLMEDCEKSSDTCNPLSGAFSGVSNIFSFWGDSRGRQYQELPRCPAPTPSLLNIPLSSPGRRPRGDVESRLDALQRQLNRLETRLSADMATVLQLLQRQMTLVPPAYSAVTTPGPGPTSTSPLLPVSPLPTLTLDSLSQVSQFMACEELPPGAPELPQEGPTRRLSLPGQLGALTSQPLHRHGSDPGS

In the case of `CCNC(=O)[C@@H]1C[C@@H](NC(=O)c2ccccc2)CN1C(=O)CN`, the remaining at 3 h [1] was 100% and the Activity [2] was 137.2%.
In the case of `CC(=O)NCC(=O)N1C[C@H](NC(=O)c2ccccc2)C[C@H]1C(=O)O`, the Activity [3] was “Active”, the Activity [4] was “Not Active” and the Tmax [5] was 15 min. The clearance [6] was 24 mL/min/kg, the AUC [7] was 66 ng·h/mL and the remaining at 3 h [1] was 100%. For the same molecule, the half-life [8] was 18 min, the half-life [9] was 72 min and the half-life [10] was greater than 30 min. The bioavailability [11] was 2%, the Vd [12] was 0.3 L/kg and the half-life [13] was greater than 30 min. For the same molecule, the Cmax [14] was 38 ng/mL, the Activity [15] was “Not Active” and the Activity [2] was 165.7%.
In the case of `CC(C)(C)NC(=O)[C@@H]1C[C@@H](NC(=O)c2ccccc2)CN1C(=O)CN`, the remaining at 3 h [1] was 99% and the Activity [2] was 135.7%.
With `CC(C)[C@@H](C)NC(=O)[C@@H]1C[C@@H](NC(=O)c2ccccc2)CN1C(=O)CN` the remaining at 3 h [1] was 89% and the Activity [2] was 120.1%.
With `CC(C)NC(=O)[C@@H]1C[C@@H](NC(=O)c2ccccc2)CN1C(=O)CN` the Activity [3] was “Active”, the Activity [4] was “Not Active” and the Tmax [5] was 15 min. It also gave a clearance [6] of 58 mL/min/kg, an AUC [7] of 90 ng·h/mL and a remaining at 3 h [1] of 100%. It also gave a half-life [8] of 54 min, a half-life [9] of 96 min and a half-life [10] greater than 30 min. The bioavailability [11] was 6%, the Vd [12] was 2 L/kg and the half-life [13] was greater than 30 min. The Cmax [14] was 44 ng/mL, the Activity [15] was “Not Active” and the Activity [2] was 162%.
In the case of `CNC(=O)[C@@H]1C[C@@H](NC(=O)c2ccccc2)CN1C(=O)CN`, the remaining at 3 h [1] was 87% and the Activity [2] was 145%.
`CN(C)CC(=O)N1C[C@H](NC(=O)c2ccccc2)C[C@H]1C(=O)O` gave a remaining at 3 h [1] of 100% and an Activity [2] of 118.9%.
With `NCC(=O)N1C[C@H](NC(=O)c2ccccc2)C[C@H]1C(=O)O` [DANEGAPTIDE] the Activity [16] was 149.8%, the AUC [17] was 73 ng·h/mL and the t1/2 [18] was 378 min. For the same molecule, the Tmax [19] was 66 min, the F [20] was 6% and the Cmax [21] was 799 ng/mL. It also gave a remaining at 3 h [1] of 93%, a bioavailability [22] of 14% and a Vdss [23] of 8 L/kg. The Cmax [24] was 26 ng/mL, the Vd [25] was 2.7 L/kg and the AUC [26] was 4790 ng·h/mL. For the same molecule, the half-life [27] was 240 min, the half-life [28] was 114 min and the Tmax [29] was 30 min. The Activity [2] was 206.6% and the half-life [30] was 96 min.
